ChEMBL document CHEMBL3044755, “5-Methyl-1,2,3-thiadiazoles synthesized via ugi reaction and their fungicidal and antiviral activities” (J Agric Food Chem, 2010)

Tests used:
Rhizoctonia solani = assay: Fungicidal activity against Rhizoctonia solani at 50 ug/ml by growth inhibition method; format: functional; conditions: read-out: GI
How it was run: (§1)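 Mycelial growth inhibition on potato dextrose agar. The panel covered Alternaria solani, Botrytis cinerea, Cercospora arachidicola, C. beticola, Colletotrichum lagenarium, Fusarium oxysporum, Gibberella zeae, Puccinia triticina, Phytophthora infestans, Physalospora piricola, Pellicularia sasakii and Rhizoctonia solani.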

Puccinia triticina = assay: Fungicidal activity against Puccinia triticina at 50 ug/ml by growth inhibition method; format: functional; conditions: read-out: GI; how it was run: as §1
Thanatephorus cucumeris = assay: Fungicidal activity against Thanatephorus cucumeris at 50 ug/ml by growth inhibition method; format: functional; conditions: read-out: GI; how it was run: as §1
[1] = system: Botryosphaeria berengeriana; assay: Fungicidal activity against Botryosphaeria berengeriana at 50 ug/ml by growth inhibition method; format: functional; conditions: read-out: GI; how it was run: as §1
Phytophthora infestans = assay: Fungicidal activity against Phytophthora infestans at 50 ug/ml by growth inhibition method; format: functional; conditions: read-out: GI; how it was run: as §1
Fusarium graminearum = assay: Fungicidal activity against Fusarium graminearum at 50 ug/ml by growth inhibition method; format: functional; conditions: read-out: GI; how it was run: as §1
Colletotrichum lagenaria = assay: Fungicidal activity against Colletotrichum lagenaria at 50 ug/ml by growth inhibition method; format: functional; conditions: read-out: GI; how it was run: as §1
Cercospora beticola = assay: Fungicidal activity against Cercospora beticola at 50 ug/ml by growth inhibition method; format: functional; conditions: read-out: GI; how it was run: as §1
Mycosphaerella arachidis = assay: Fungicidal activity against Mycosphaerella arachidis at 50 ug/ml by growth inhibition method; format: functional; conditions: read-out: GI; how it was run: as §1
Alternaria solani = assay: Fungicidal activity against Alternaria solani at 50 ug/ml by growth inhibition method; format: functional; conditions: read-out: GI; how it was run: as §1
Nicotiana tabacum [2] = assay: Induction of systemic acquired resistance activity in TMV infected-Nicotiana tabacum (tobacco) leaves at 50 ug/ml; format: functional
How it was run: (§2)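 Tobacco/TMV system used for systemic acquired resistance induction. Inhibition ratio calculated from mean lesion numbers on inoculated leaves relative to corresponding control. Tiadinil and ribavirin run as controls.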

Nicotiana tabacum [3] = assay: Phytotoxicity against Nicotiana tabacum (tobacco) plant; format: organism-based; conditions: in vivo
Nicotiana tabacum [4] = assay: Induction of systemic acquired resistance activity in TMV infected-Nicotiana tabacum (tobacco) leaves at 100 ug/ml; format: functional; how it was run: as §2
Tobacco mosaic virus [5] = assay: In vivo antiviral activity against Tobacco mosaic virus (TMV) infected tobacco leaves assessed as inactivation effect at 100 ug/ml co-treated with virus for 30 min before inoculation onto leaves measured at 2-3 days after viral challenge; format: functional
How it was run: (§3)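 TMV (5.88 10-2 μg/mL) mixed with equal volume of compound solution for 30 min, then rubbed onto upper three leaves of six-leaf tobacco; solvent on lower three leaves as control. Lesions counted 2-3 days later, three repetitions. Inhibition (%) = (CK − A)/CK × 100 from mean lesion counts.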

Tobacco mosaic virus [6] = assay: In vivo antiviral activity against Tobacco mosaic virus (TMV) infected tobacco leaves assessed as inactivation effect at 500 ug/ml co-treated with virus for 30 min before inoculation onto leaves measured at 2-3 days after viral challenge; format: functional; how it was run: as §3
Tobacco mosaic virus [7] = assay: In vivo antiviral activity against Tobacco mosaic virus (TMV) infected tobacco leaves assessed as curative effect at 100 ug/ml treated after viral inoculation measured at 2-3 days after viral challenge; format: functional
How it was run: (§4)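 Curative test: whole six-leaf tobacco leaves rubbed with TMV (5.88 10-2 μg/mL), dried in greenhouse, then compound smeared on upper three leaves and solvent on lower three as control. Local lesions scored 2-3 days after inoculation, three repetitions. Inhibition (%) = (CK − A)/CK × 100 on mean lesion numbers.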

Tobacco mosaic virus [8] = assay: In vivo antiviral activity against Tobacco mosaic virus (TMV) infected tobacco leaves assessed as curative effect at 500 ug/ml treated after viral inoculation measured at 2-3 days after viral challenge; format: functional; how it was run: as §4
Tobacco mosaic virus [9] = assay: In vivo antiviral activity against Tobacco mosaic virus (TMV) infected tobacco leaves assessed as protective effect at 100 ug/ml treated 12 hr before viral inoculation measured at 2-3 days after viral challenge; format: functional
How it was run: (§5)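 Six-leaf tobacco; compound solution smeared over whole leaves, dried in greenhouse, then after 12 h TMV (5.88 10-2 μg/mL) rubbed onto upper three leaves, with solvent on lower three leaves as control. Local lesions counted 2-3 days post-inoculation, three repetitions. Inhibition (%) = (CK − A)/CK × 100 from mean lesion numbers.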

Tobacco mosaic virus [10] = assay: In vivo antiviral activity against Tobacco mosaic virus (TMV) infected tobacco leaves assessed as protective effect at 500 ug/ml treated 12 hr before viral inoculation measured at 2-3 days after viral challenge; format: functional; how it was run: as §5
Tobacco mosaic virus [11] = assay: In vitro antiviral activity against Tobacco mosaic virus (TMV) infected tobacco leaves at 100 ug/ml; format: functional
Tobacco mosaic virus [12] = assay: In vitro antiviral activity against Tobacco mosaic virus (TMV) infected tobacco leaves at 500 ug/ml; format: functional
Fusarium oxysporum = assay: Fungicidal activity against Fusarium oxysporum at 50 ug/ml by growth inhibition method; format: functional; conditions: read-out: GI; how it was run: as §1
Botrytis cinerea = assay: Fungicidal activity against Botryotinia fuckeliana at 50 ug/ml by growth inhibition method; format: functional; conditions: read-out: GI; how it was run: as §1
Tobacco mosaic virus [13] = assay: In vitro antiviral activity against Tobacco mosaic virus (TMV) infected tobacco leaves at 200 ug/ml; format: functional

SMILES	inhibition of growth at 50 µg/mL (Thanatephorus cucumeris) [%]	inhibition of growth at 50 µg/mL [1] [%]	inhibition of growth at 50 µg/mL (Phytophthora infestans) [%]	inhibition of growth at 50 µg/mL (Fusarium graminearum) [%]	inhibition of growth at 50 µg/mL (Colletotrichum lagenaria) [%]	inhibition of growth at 50 µg/mL (Cercospora beticola) [%]	inhibition of growth at 50 µg/mL (Mycosphaerella arachidis) [%]	inhibition of growth at 50 µg/mL (Alternaria solani) [%]	Activity (Nicotiana tabacum [2]) [%]	Activity (Nicotiana tabacum [3])	Activity (Nicotiana tabacum [4]) [%]	Activity (Tobacco mosaic virus [5]) [%]	Activity (Tobacco mosaic virus [6]) [%]	Activity (Tobacco mosaic virus [9]) [%]	Activity (Tobacco mosaic virus [10]) [%]	inhibition at 500 µg/mL (Tobacco mosaic virus [12]) [%]	inhibition of growth at 50 µg/mL (Fusarium oxysporum) [%]	inhibition of growth at 50 µg/mL (Botrytis cinerea) [%]	inhibition at 200 µg/mL (Tobacco mosaic virus [13]) [%]	also measured
Cc1cccc(C(C(=O)NC2CCCCC2)N(C(=O)c2nnsc2C)c2ccc(C)c(F)c2)c1 (stereo not drawn)	0	0	1	36	0	25	0	6	40	Non-toxic	54	38	69	10	8	29	–	–	–	inhibition of growth at 50 µg/mL (Rhizoctonia solani): 37%; inhibition of growth at 50 µg/mL (Puccinia triticina): 0%; Activity (Tobacco mosaic virus [7]): 29%; Activity (Tobacco mosaic virus [8]): 38%; inhibition at 100 µg/mL (Tobacco mosaic virus [11]): 44%
Cc1ccc(N(C(=O)c2nnsc2C)C(C(=O)NC2CCCCC2)c2cccc(O)c2)cc1F (stereo not drawn)	0	0	6	14	0	25	0	0	32	Non-toxic	76	44	67	43	44	48	–	–	–	inhibition of growth at 50 µg/mL (Rhizoctonia solani): 30%; inhibition of growth at 50 µg/mL (Puccinia triticina): 0%; Activity (Tobacco mosaic virus [7]): 23%; Activity (Tobacco mosaic virus [8]): 57%; inhibition at 100 µg/mL (Tobacco mosaic virus [11]): 25%
Cc1ccc(N(C(=O)c2nnsc2C)C(C(=O)NC(C)C)c2ccccc2C(F)(F)F)cc1Cl (stereo not drawn)	57	43	13	24	17	23	18	36	–	–	–	–	–	–	–	16	10	70	29	–
Cc1ccc(C(C(=O)NC(C)C)N(C(=O)c2nnsc2C)c2ccc(C)c(Cl)c2)cc1 (stereo not drawn)	60	37	0	0	11	9	33	34	–	–	–	–	–	–	–	21	19	79	11	–
Cc1ccc(N(C(=O)c2nnsc2C)C(C(=O)NC(C)C)c2ccc(O)cc2)cc1Cl (stereo not drawn)	65	36	23	20	10	17	17	37	23	Non-toxic	41	50	64	8	36	4	23	76	0	–
Cc1ccc(N(C(=O)c2nnsc2C)C(C(=O)NC(C)C)c2ccc([N+](=O)[O-])cc2)cc1Cl (stereo not drawn)	60	33	21	4	4	9	17	39	–	–	–	–	–	–	–	19	23	79	14	–
Cc1ccc(N(C(=O)c2nnsc2C)C(C(=O)NC(C)C)c2ccc(Cl)cc2)cc1Cl (stereo not drawn)	60	47	19	4	7	9	21	37	–	–	–	–	–	–	–	32	26	76	25	–
Cc1ccc(N(C(=O)c2nnsc2C)C(C(=O)NC(C)C)c2cccc(Cl)c2)cc1Cl (stereo not drawn)	62	40	14	4	14	9	8	37	–	–	–	–	–	–	–	9	26	76	6	–
Cc1ccc(N(C(=O)c2nnsc2C)C(C(=O)NC(C)C)c2ccccc2Cl)cc1Cl (stereo not drawn)	72	27	23	23	13	25	21	49	–	–	–	–	–	–	–	8	23	76	3	–
Cc1ccc(N(C(=O)c2nnsc2C)C(C(=O)NC(C)C)c2ccc(F)cc2)cc1Cl (stereo not drawn)	63	36	5	27	17	25	13	42	–	–	–	–	–	–	–	19	14	70	14	–
Cc1ccc(N(C(=O)c2nnsc2C)C(C(=O)NC(C)C)c2ccc(C(F)(F)F)cc2)cc1Cl (stereo not drawn)	56	11	0	67	7	17	25	35	–	–	–	–	–	–	–	34	12	70	32	–
Cc1ccc(N(C(=O)c2nnsc2C)C(C(=O)NC(C)C)c2cccc(C(F)(F)F)c2)cc1Cl (stereo not drawn)	26	44	0	50	17	25	13	37	–	–	–	–	–	–	–	41	14	76	17	–
NC(=O)c1ncn([C@@H]2O[C@H](CO)[C@@H](O)[C@H]2O)n1 [RIBAVIRIN]	–	–	–	–	–	–	–	–	31	Non-toxic	28	46	59	30	59	32	–	–	–	inhibition at 100 µg/mL (Tobacco mosaic virus [11]): 20%
